This passage reports cytotoxicity results from ChEMBL document CHEMBL4513216, “Probing the Open Global Health Chemical Diversity Library for Multistage-Active Starting Points for Next-Generation Antimalarials” (ACS Infect Dis, 2020).

SMILES strings stand for the structures.

The nature of this data set: Toxicity liver stage against HepG2, at 10uM. The format is cell-based. The arrangement: test concentration 10 uM, cell line HepG2-A16-CD81EGFP. The following applies: human, HepG2-A16-CD81EGFP cells; read-out: INHIBITION
Put shortly:
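Uninfected HepG2-A16-CD81EGFP cells, 3 × 10^3 per well, 1536-well, plated on prespotted compound at 10 μM final, parasite-free screening media added to match infected plates; puromycin 10 μM positive, DMSO 0.5% negative; run in parallel with 48 h PbLuc assay at 37 °C, 5% CO2; viability by CellTiter-Glo luminescence, normalized to controls.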
As for `O=C(NC[C@H]1OC[C@@H](NC2CCC(F)(F)CC2)[C@@H]1O)c1ccccc1`, the cytotoxicity at 10 µM was -4.1%.

With `O=S1(=O)CCC(S(=O)(=O)c2cccc(S(=O)(=O)N3CCOCC3)c2)C1` (configuration not stated), the cytotoxicity at 10 µM was found to be 3.42%. The figure for `O=C(NC1CC1)[C@H]1COC[C@H]2CN(c3ncc(F)cn3)C[C@H]21` is -0.664%; for `CCn1cc2c(n1)C(COC)CN(Cc1ccoc1)C2` (configuration not stated) it is 7.89%. The figure for `O=C(c1ccco1)N1CCCC2(CCN(CCN3CCCC3)C2=O)C1` (configuration not stated) is -4.73%. The figure for `Cc1nccn1-c1nccnc1C1CCCN(C2CCCC2)C1` (configuration not stated) is -0.55%; for `Cc1nc(CC(=O)N2CCc3nc(-c4cnccn4)nc(O)c3C2)cs1` it is 16.2%.

As for `Cc1cccnc1C(Cc1ccsc1)NC(=O)Cn1cccnc1=O` (configuration not stated), the cytotoxicity at 10 µM was found to be 3.08%. For `CC(=O)N1CC2(CCCCN2Cc2ccc(Cl)cc2)Cc2ccccc21` (configuration not stated) the value was 14.5%; for `FC(F)Oc1ccccc1CNCc1cc(Br)c2c(c1)OCO2`, 10.7%; for `Cc1ccc(C(=O)NCC(C)Cn2cccn2)c(=O)[nH]1` (configuration not stated), 3.14%. For `COCCCN(C)c1cc(C(F)(F)F)nc(-c2cccnc2)n1` the value was -4.83%. The figure for `O=C1OCCC1N1CCN(c2ccccn2)CC1` (configuration not stated) is 7.37%; for `Cn1cc(CCNC(=O)c2cc3ccccc3nc2N2CCCC2)cn1` it is -1.29%; for `COc1ccc2c(c1)NC(=O)C2OC(=O)Cc1ccccc1C` (configuration not stated) it is 45.2%. `Cc1cc(NC(=O)C(C)NCCn2cccn2)no1` (configuration not stated): the cytotoxicity at 10 µM was determined as 10.6%. As for `O=S(=O)(c1cc2ccccc2o1)N1CCCC1`, the cytotoxicity at 10 µM was determined as 20.2%. For `N#Cc1c(Cl)nsc1NCc1ccc(N2CCSCC2)cc1`, the cytotoxicity at 10 µM was found to be 1.24%.

On to `Cc1noc(C)c1CNc1cccc(C(=O)N(C)c2ccccc2)c1`, for which the cytotoxicity at 10 µM is 17.5%. As for `CCN1CCN(C(C)CNC(=O)Nc2nc3ccccc3s2)CC1` (configuration not stated), the cytotoxicity at 10 µM was -2.32%. In the case of `O=C(c1ccc(F)c(Br)c1)N1CCCN2CCCC2C1` (configuration not stated), the cytotoxicity at 10 µM was -0.746%.

Turning to `CNS(=O)(=O)c1cccc(C(C)NCc2ccc(F)c(F)c2)c1` (configuration not stated), the cytotoxicity at 10 µM is 16.2%. With `CCCC(NC(=O)c1cc(C)c(F)cc1F)c1nnn[nH]1` (configuration not stated), the cytotoxicity at 10 µM was -2.59%.

`CCN(CC1CN(Cc2cccc(C#N)c2)CCO1)c1cccnn1` (configuration not stated): the cytotoxicity at 10 µM is 17%. For `Cc1ccc(C(=O)NCCNCC2CNc3ccnn3C2)cc1F` (configuration not stated) the value was -1.62%; for `O=C(CCc1ccsc1)NC1CCN(c2cccc(F)c2)CC1`, -3.89%; for `Cn1cc(NC(=O)CCc2ccsc2)ccc1=O`, -2.9%. As to `Cc1nc(CCNC(Cc2ccncc2)C(F)(F)F)cs1` (configuration not stated), the cytotoxicity at 10 µM is -1.48%. On to `CN1CCN(c2ccc(F)cc2C(N)=O)CC1`, for which the cytotoxicity at 10 µM is 6.11%.

On to `Cc1nnc(C(C)N(C)Cc2c(C)nn(-c3ccccc3C)c2C)o1` (configuration not stated), for which the cytotoxicity at 10 µM was -1.07%. For `CC(NCc1cnc(C2CCC2)s1)c1ccc(-n2cccn2)cc1` (configuration not stated) the value was 7.67%.

`COc1ncc(Cl)c(NCc2ccc(C(=O)N(C)C)cc2)n1`: the cytotoxicity at 10 µM was 9.95%. The figure for `Cn1c(=O)oc2cc(Nc3ncc(C#N)cc3Cl)ccc21` is 4.93%; for `CN1CC(Nc2ccc(Br)cc2C#N)CCC1=O` (configuration not stated) it is 8.25%.

On to `CCc1ccc(C(=O)O)cc1S(=O)(=O)N(C)c1cccc(C)c1`, for which the cytotoxicity at 10 µM is -8.2%. Take `N#Cc1cccc(OCC(=O)N(Cc2ccncc2)C2CC2)c1`: the cytotoxicity at 10 µM is -44.2%. As to `OCc1cc2ccccc2nc1NCC1CC1`, the cytotoxicity at 10 µM is -46.2%. For `Cc1cnc(CCN(C)C(=O)c2cccc(C)c2O)s1` the value was -2.48%.

Consider `CN(CCS(=O)(=O)c1cc(Cl)ccc1Cl)CC(=O)Nc1cccc(F)c1`, for which the cytotoxicity at 10 µM was found to be 13.9%. Consider `Cn1cc(C(=O)OCC(N)=O)c(-c2ccc(F)cc2F)n1`, for which the cytotoxicity at 10 µM is -7.85%. Consider `CC(=O)N1CCCN(C(=O)c2oc(Br)cc2C)CC1`, for which the cytotoxicity at 10 µM was -13.6%.

As for `CN(C)S(=O)(=O)N1CCC2(COCc3cnc(-c4cccnc4)nc32)C1` (configuration not stated), the cytotoxicity at 10 µM was -115%. Take `CN(C)C(=O)N1CCc2c(COCC3CC3)cncc2C1`: the cytotoxicity at 10 µM was -68.2%. The figure for `CN(C)C(=O)CC1CC2(CCNCC2)c2cc(F)ccc21` (configuration not stated) is 6.54%; for `COCCn1c2c(ccc1=O)CC(NS(C)(=O)=O)CC2` (configuration not stated) it is 8.8%; for `COc1ccccc1Nc1nc2c(s1)C(=O)CN(C(=O)CC(C)C)C2` it is 61.2%. The figure for `COc1cccc(C(=O)C2CCCN(c3cc(C#N)ccn3)C2)c1` (configuration not stated) is 1.85%; for `CN(CC(=O)N1CC(C)(C)[C@@](C)(O)C1)Cc1ccncc1` it is -49.4%. For `O=C(NCC1CCCN(C(=O)NCCc2ccccc2)C1)c1ccco1` (configuration not stated) the value was -4.66%; for `CC(C)N1CCOC(CC(=O)N2CCCN(Cc3ccncc3)CC2)C1` (configuration not stated), -7.49%; for `CSc1ccc(CN(C(=O)c2cc(=O)[nH]c(=O)[nH]2)C2CC2)cc1`, -44.8%. As to `CN(C(=O)CC1=CCCCC1)C1CCCN(CCc2ccccc2)C1` (configuration not stated), the cytotoxicity at 10 µM was found to be 7.23%. The figure for `CCN(Cc1noc(C)n1)C(=O)CCn1c(C)cc2ccccc21` is -3.97%. On to `Cc1ncsc1CCC(=O)N1CCn2cccc2C1c1cccnc1` (configuration not stated), for which the cytotoxicity at 10 µM was -9.57%. The figure for `CNc1nc(C(=O)N2CCCC(CO)(CCCOC)C2)cs1` (configuration not stated) is 7.43%; for `CC(C)N1CCCC(C(=O)N2CCN(c3nsc4ccccc34)CC2)C1` (configuration not stated) it is 2.81%; for `COCCN1CCC(C(=O)N(C)CCOc2ccc(C)cc2Cl)C1` (configuration not stated) it is 13.4%. `CC(C)N1CCC(CC(=O)N2CCN(Cc3nccn3C)CC2)CC1`: the cytotoxicity at 10 µM is -3.91%. The figure for `CCCn1ncc(C(=O)NC2CCN(C3CCOCC3)CC2)c1C` is 5.66%; for `CC(=O)NC1CCN(c2nc(N(C)C)nc3c2CCN(C(C)=O)C3)CC1` it is 0.541%; for `CN(Cc1ccncn1)c1nccc(CCC(F)(F)F)n1` it is 11.2%. In the case of `CCN(C)C[C@@H]1CN(S(=O)(=O)c2ccc(C#N)cc2)C[C@@H]1CO`, the cytotoxicity at 10 µM is 13.5%. Consider `CCn1nc(C)cc1S(=O)(=O)N1CCC2(CCCN(C(C)C)C2=O)C1` (configuration not stated), for which the cytotoxicity at 10 µM was -16.3%.

`CCC(C)N(Cc1cccnc1)Cc1cc2c(cc1Cl)OCO2` (configuration not stated): the cytotoxicity at 10 µM came to 6.16%. The figure for `CCCc1nc(N(C)Cc2cnc(NC)nc2)c2cnn(C)c2n1` is 3.42%; for `Cc1cc(C)n2ncc(CN3CCC(n4cc(CCO)nn4)CC3)c2n1` it is 6.59%; for `Cc1c(NC(=O)c2ncn[nH]2)cccc1C(=O)NC(C)(C)C` it is -8.93%.

`CN1CC(c2n[nH]c(=O)n2-c2cccc(Cl)c2)CC1=O` (configuration not stated): the cytotoxicity at 10 µM came to 3.24%. The figure for `CS(=O)(=O)N1CCN(c2ccnc(N3CCCCC3)n2)CC1` is -0.359%; for `O=C1CC[C@H]2CN(C3CCOCC3)CC[C@H]2N1CCC1=CCCCC1` it is -4.76%; for `O=C(CC1=CCCCC1)N1CCC(Cn2cc(CCO)nn2)CC1` it is 3.88%. The figure for `O=c1cc(CN2CCCC(CCc3c(F)cccc3F)C2)[nH]c(=O)[nH]1` (configuration not stated) is -3.88%; for `CC(C)(O)C1CCN(C(=O)Nc2nc(-c3ccccc3)ns2)CC1` it is 5.68%; for `OCCN1CCN(Cc2coc(-c3ccccc3)n2)CC1` it is -5.03%. With `O=C(NCc1nn(-c2ccccc2)c2c1CCC2)C1CC1`, the cytotoxicity at 10 µM was -8.36%. The figure for `CCc1ccsc1C(=O)N1CCCN(Cc2cnn(CC)c2)CC1` is 0.501%; for `Cc1ccc(OCC(O)CN2CCc3c(ncn3C3CC3)C2)cc1` (configuration not stated) it is 0.2%; for `Cc1ccc(-c2nc(CN3CCOC(CN(C)C)C3)co2)cc1` (configuration not stated) it is -4.23%. The figure for `CCn1cnnc1CNC(=O)N(C)Cc1ccc2c(c1)OCO2` is -5.83%. Consider `COCc1nc(C(=O)N2CCCC(n3ccnc3)C2)cs1` (configuration not stated), for which the cytotoxicity at 10 µM was -2.12%. Regarding `Cc1noc(C)c1CN1CCN(C(C)c2nc(C3CC3)no2)CC1` (configuration not stated), the cytotoxicity at 10 µM is -16.5%. As for `CN(Cc1cn2ccccc2c1C#N)C1CCCN(c2cccnn2)C1` (configuration not stated), the cytotoxicity at 10 µM is -11.9%. For `Cc1ccc(CN2CCc3c(nnn3C)C2COCc2ccccc2)s1` (configuration not stated) the value was -110%. `Cc1ccc(N2CCC3(CC2)CCN(C2CCOCC2)CC3)nn1`: the cytotoxicity at 10 µM was 5.5%. `CC(C)N1CCC2(CC1)CC(CC(N)=O)c1ccc(F)cc12` (configuration not stated): the cytotoxicity at 10 µM amounted to 12.8%. For `Cc1ncsc1CN1CCn2c(COc3cccnc3)cnc2C1C` (configuration not stated) the value was 9.16%. Regarding `c1cc(CN2C[C@@H]3OCCN(CC4CC4)[C@@H]3C2)n[nH]1`, the cytotoxicity at 10 µM is -109%.

Regarding `CS(=O)(=O)N1CCC2(CC1)CC(NCC1CC1)c1ccccc12` (configuration not stated), the cytotoxicity at 10 µM was -111%.

For `CN(Cc1ccncc1)C1CC2(CCN(c3ncccn3)CC2)C1`, the cytotoxicity at 10 µM amounted to 13.1%. The figure for `CCN1c2ccc(-c3cncn3CC(=O)NC(C)(C)C)cc2CC1C` (configuration not stated) is -0.579%; for `O=C(c1cccc(F)c1)N1CC[C@H]2[C@H]1CCN2CC1CCOCC1` it is -75.4%; for `COc1cccc(C(=O)N2CCc3nc(C4CCCN4)ncc3C2)c1` (configuration not stated) it is -7.28%. For `CN1CC2(CCN(S(=O)(=O)C3CC3)CC2)c2ccccc21` the value was -4.35%; for `CCN1C[C@H]2[C@@H](C1)N(S(=O)(=O)c1cccnc1)CC[C@H]2OC`, -1.78%.

As for `Cn1cnc2c1C(COCC1CC1)CN(C(=O)c1cscn1)C2` (configuration not stated), the cytotoxicity at 10 µM was determined as 0.922%.

On to `NC1CC(C(F)(F)F)=NC=C1c1ccc(Cl)cc1` (configuration not stated), for which the cytotoxicity at 10 µM was 50.2%. The figure for `O=C(c1cccc(CNCC=Cc2ccccc2)c1)N1CCCC1` is 9.46%.
